Key:
[1] = Inhibition of L1 (unknown origin) expressed in Escherichia coli BL21(DE3) using cefazolin as substrate preincubated for 30 mins followed by substrate addition by UV-Visible spectrophotometric method
Summary of the method: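 L1 IC50 measured in 30 mM Tris, pH 8.5, with cefazolin as substrate and inhibitor at 0.1–20 μM. Run in triplicate; mean ± SD reported.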

[2] = test system: Escherichia coli; experiment: Growth inhibition of Escherichia coli DH10B at 1024 ug/ml after 12 hrs macrodilution broth method; parameters: species or system K-12 substr. DH10B
Summary of the method: (§1)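 Cefazolin MIC determined for E. coli DH10B carrying pBC SK(+)-L1 and for E. coli not expressing L1, with and without compound.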

[3] = Inhibition of ImiS (unknown origin) expressed in Escherichia coli BL21(DE3) at 100 uM using imipenem as substrate preincubated for 30 mins followed by substrate addition by UV-Visible spectrophotometric method relative to control
Summary of the method: (§2)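 Purified enzyme preincubated with 100 μM inhibitor in its enzyme-specific buffer, then substrate added: 50 μM cefazolin for IMP-1 and L1, 40 μM imipenem for ImiS. Hydrolysis followed by UV-vis spectrophotometry. Preincubation times of 3–60 min were tested. % inhibition = activity without inhibitor (100%) minus residual activity.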

[4] = Inhibition of L1 (unknown origin) expressed in Escherichia coli BL21(DE3) at 100 uM using cefazolin as substrate preincubated for 3 to 60 mins followed by substrate addition by UV-Visible spectrophotometric method relative to control; settings: TDE = time-dependent effect; summary of the method: as §2
[5] = Inhibition of IMP1 (unknown origin) expressed in Escherichia coli BL21(DE3) at 100 uM using cefazolin as substrate preincubated for 30 mins followed by substrate addition by UV-Visible spectrophotometric method relative to control; summary of the method: as §2
[6] = Inhibition of IMP1 (unknown origin) expressed in Escherichia coli BL21(DE3) at 100 uM using cefazolin as substrate preincubated for 3 to 60 mins followed by substrate addition by UV-Visible spectrophotometric method; settings: TDE = time-dependent effect; summary of the method: as §2
[7] = Inhibition of L1 (unknown origin) expressed in Escherichia coli DH10B harboring pBC SK(+)-L1 assessed as potentiation of cefazolin-induced antibacterial activity by measuring cefazolin MIC at 1024 ug/ml after 12 hrs macrodilution broth method
Summary of the method: (§3)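 Cefazolin MICs were read for E. coli DH10B carrying pBC SK(+)-L1 across a series of inhibitor concentrations. Cefazolin alone (no inhibitor) on the same strain served as the reference MIC. E. coli not expressing L1 was tested alongside as the susceptible comparator.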

[8] = Inhibition of L1 (unknown origin) expressed in Escherichia coli BL21(DE3) at 100 uM using cefazolin as substrate preincubated for 30 mins followed by substrate addition by UV-Visible spectrophotometric method relative to control; summary of the method: as §2
[9] = Inhibition of ImiS (unknown origin) expressed in Escherichia coli BL21(DE3) at 100 uM using imipenem as substrate preincubated for 3 to 60 mins followed by substrate addition by UV-Visible spectrophotometric method relative to control; settings: TDE = time-dependent effect; summary of the method: as §2
[10] = test system: Escherichia coli; experiment: Growth inhibition of Escherichia coli DH10B harboring pBC SK(+)-L1 at 1024 ug/ml after 12 hrs macrodilution broth method; parameters: species or system K-12 substr. DH10B; summary of the method: as §1
[11] = Chemical stability in pH 5 Tris buffer after 4 days by UV-Visible spectral analysis; type: physicochemical; settings: pH 5, 96 h
Summary of the method: (§4)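 Compounds incubated in aqueous solution at pH 5.0, 7.0 and 9.0 for 4 days; stability followed by UV-vis spectra.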

[12] = Chemical stability in pH 9 Tris buffer after 4 days by UV-Visible spectral analysis; type: physicochemical; settings: pH 9, 96 h; summary of the method: as §4
[13] = Chemical stability in pH 7 Tris buffer after 4 days by UV-Visible spectral analysis; type: physicochemical; settings: pH 7, 96 h; summary of the method: as §4
[14] = test system: L929; experiment: Cytotoxicity against mouse L929 cells assessed as reduction in cell viability up to 400 uM after 48 hrs by CCK assay; type: cell-based; settings: l929, 48 h
Summary of the method: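 L-929 mouse fibroblasts exposed to compound at 12.5, 25, 50, 100, 200 and 400 μM working concentrations; cell viability measured.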

[15] = Mixed-type inhibition of L1 (unknown origin) expressed in Escherichia coli BL21(DE3) using varying levels of cefazolin as substrate preincubated for 30 mins followed by substrate addition by Michaelis-Menten plot analysis
[16] = Inhibition of L1 (unknown origin) expressed in Escherichia coli DH10B harboring pBC SK(+)-L1 assessed as potentiation of cefazolin-induced antibacterial activity by measuring cefazolin MIC at 64 ug/ml after 12 hrs macrodilution broth method; summary of the method: as §3
[17] = Inhibition of L1 (unknown origin) expressed in Escherichia coli DH10B harboring pBC SK(+)-L1 assessed as potentiation of cefazolin-induced antibacterial activity by measuring cefazolin MIC at 8 ug/ml after 12 hrs macrodilution broth method; summary of the method: as §3
[18] = Inhibition of L1 (unknown origin) expressed in Escherichia coli DH10B harboring pBC SK(+)-L1 assessed as potentiation of cefazolin-induced antibacterial activity by measuring cefazolin MIC at 256 ug/ml after 12 hrs macrodilution broth method; summary of the method: as §3
[19] = Inhibition of L1 (unknown origin) expressed in Escherichia coli DH10B harboring pBC SK(+)-L1 assessed as potentiation of cefazolin-induced antibacterial activity by measuring cefazolin MIC at 16 ug/ml after 12 hrs macrodilution broth method; summary of the method: as §3
[20] = Inhibition of L1 (unknown origin) expressed in Escherichia coli DH10B harboring pBC SK(+)-L1 assessed as potentiation of cefazolin-induced antibacterial activity by measuring cefazolin MIC at 4 ug/ml after 12 hrs macrodilution broth method; summary of the method: as §3
[21] = Inhibition of L1 (unknown origin) expressed in Escherichia coli DH10B harboring pBC SK(+)-L1 assessed as potentiation of cefazolin-induced antibacterial activity by measuring fold reduction in cefazolin MIC at 1024 ug/ml after 12 hrs macrodilution broth method relative to cefazolin alone; summary of the method: as §3
[22] = Inhibition of L1 (unknown origin) expressed in Escherichia coli DH10B harboring pBC SK(+)-L1 assessed as potentiation of cefazolin-induced antibacterial activity by measuring cefazolin MIC at 512 ug/ml after 12 hrs macrodilution broth method; summary of the method: as §3
[23] = Inhibition of L1 (unknown origin) expressed in Escherichia coli DH10B harboring pBC SK(+)-L1 assessed as potentiation of cefazolin-induced antibacterial activity by measuring cefazolin MIC at 32 ug/ml after 12 hrs macrodilution broth method; summary of the method: as §3
[24] = Inhibition of L1 (unknown origin) expressed in Escherichia coli DH10B harboring pBC SK(+)-L1 assessed as potentiation of cefazolin-induced antibacterial activity by measuring cefazolin MIC at 128 ug/ml after 12 hrs macrodilution broth method; summary of the method: as §3

SMILES | IC50 [1] | growth inhibition (GI) [2] | inhibition [3] | inhibition [4] | inhibition [5] | inhibition [6] | MIC [7] | inhibition [8] | inhibition [9] | growth inhibition (GI) [10] | also measured
CCCCNC(=O)CSCC(=O)[O-].[K+] | 1230 nM | Non-Toxic | 20% | Tde | 55% | Tde | 16 µg/mL | 89% | Tde | Non-Toxic | 
O=C([O-])CSCC(=O)Nc1ccccc1Cl.[K+] | 1040 nM | Non-Toxic | 39% | Tde | 53% | Tde | 16 µg/mL | 80% | Tde | Non-Toxic | Stability [11]: Unstable; Stability [12]: Unstable; Stability [13]: Unstable
O=C([O-])CSCC(=O)Nc1ccccc1[N+](=O)[O-].[K+] | 4210 nM | Non-Toxic | 21% | Tde | 44% | Tde | 16 µg/mL | 77% | Tde | Non-Toxic | Activity [14]: Non-Toxic
O=C([O-])CSCC(=O)NCc1ccccc1.[K+] | 460 nM | Non-Toxic | 21% | Tde | 51% | Tde | 16 µg/mL | 97% | Tde | Non-Toxic | 
O=C([O-])CSCC(=O)Nc1ccccc1O.[K+] | 580 nM | Non-Toxic | 74% | Tde | 40% | Tde | 8 µg/mL | 95% | Tde | Non-Toxic | 
O=C([O-])CSCC(=O)Nc1ccccc1.[K+] | 980 nM | Non-Toxic | 18% | Tde | 43% | Tde | 16 µg/mL | 92% | Tde | Non-Toxic | Activity [14]: Non-Toxic
O=C([O-])CSCC(=O)Nc1ccc(Cl)cc1.[K+] | 20000 nM | Non-Toxic | 25% | Tde | 48% | Tde | 16 µg/mL | 73% | Tde | Non-Toxic | 
CCc1ccccc1NC(=O)CSCC(=O)[O-].[K+] | 590 nM | Non-Toxic | 21% | Tde | 80% | Tde | 16 µg/mL | 92% | Tde | Non-Toxic | Ki [15]: 3700 nM
O=C([O-])CSCC(=O)Nc1ccc([N+](=O)[O-])cc1.[K+] | > 20000 nM | Non-Toxic | 85% | Tde | 45% | Tde | 2 µg/mL | 71% | Tde | Non-Toxic | MIC [16]: 16 µg/mL; MIC [17]: 16 µg/mL; MIC [18]: 8 µg/mL; MIC [19]: 16 µg/mL; MIC [20]: 16 µg/mL; fold change (FC) [21]: 8; MIC [22]: 8 µg/mL; MIC [23]: 16 µg/mL; MIC [24]: 8 µg/mL
Cc1ccccc1NC(=O)CSCC(=O)[O-].[K+] | 460 nM | Non-Toxic | 24% | Tde | 50% | Tde | 16 µg/mL | 95% | Tde | Non-Toxic | 
O=C([O-])CSCC(=O)Nc1ccc(C(=O)O)cc1.[K+] | 7500 nM | Non-Toxic | 87% | Tde | 71% | Tde | 16 µg/mL | 75% | Tde | Non-Toxic | 
O=C([O-])CSCC(=O)Nc1cccc(Cl)c1.[K+] | 2010 nM | Non-Toxic | 34% | Tde | 48% | Tde | 16 µg/mL | 79% | Tde | Non-Toxic | Ki [15]: 31800 nM
CCCCc1ccc(NC(=O)CSCC(=O)[O-])cc1.[K+] | 430 nM | Non-Toxic | 29% | Tde | 64% | Tde | 2 µg/mL | 97% | Tde | Non-Toxic | MIC [16]: 16 µg/mL; MIC [17]: 16 µg/mL; MIC [18]: 8 µg/mL; MIC [19]: 16 µg/mL; MIC [20]: 16 µg/mL; fold change (FC) [21]: 8; MIC [22]: 8 µg/mL; MIC [23]: 16 µg/mL; MIC [24]: 16 µg/mL
CC(C)CNC(=O)CSCC(=O)[O-].[K+] | 3810 nM | Non-Toxic | 23% | Tde | 59% | Tde | 16 µg/mL | 78% | Tde | Non-Toxic | 
CC(C)(C)NC(=O)CSCC(=O)[O-].[K+] | 750 nM | Non-Toxic | 21% | Tde | 69% | Tde | 16 µg/mL | 91% | Tde | Non-Toxic | Activity [14]: Non-Toxic
